In ChEMBL document CHEMBL3739417, “Synthesis and biological evaluation of novel 4,5-disubstituted 2H-1,2,3-triazoles as cis-constrained analogues of combretastatin A-4” (2015):

How the values were obtained:
Assay type in all cases: functional
[1] = Growth inhibition of human PC3 cells after 48 hrs by sulforhodamine B assay; settings: PC-3, 48 h
Summary of the method: (§1)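 NCI-60 panel screen by SRB assay (Rubinstein method). Percentage growth taken from optical density of SRB colour, read before and 48 hrs after exposure to compound or vehicle control. All analogues first screened at 10^-5 M. Analogues giving 60% growth inhibition at that level in at least eight lines then went to a five-concentration dose-response study.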

MCF7 = assay: Growth inhibition of human MCF7 cells after 48 hrs by sulforhodamine B assay; settings: MCF7, 48 h; summary of the method: as §1
786-0 = assay: Growth inhibition of human 786-0 cells after 48 hrs by sulforhodamine B assay; settings: 786-0, 48 h; summary of the method: as §1
[2] = Growth inhibition of human HOP92 cells after 48 hrs by sulforhodamine B assay; settings: HOP-92, 48 h; summary of the method: as §1
NCI-H460 = assay: Growth inhibition of human NCI-H460 cells after 48 hrs by sulforhodamine B assay; settings: NCI-H460, 48 h; summary of the method: as §1
[3] = Growth inhibition of human OVCAR3 cells after 48 hrs by sulforhodamine B assay; settings: OVCAR-3, 48 h
Summary of the method: (§2)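 NCI-60 sulforhodamine B screen. Compounds were first tested at a single dose of 10⁻⁵ M; hits, defined as ≥60% growth inhibition in at least eight lines, went on to a five-concentration dose–response. SRB optical density was read before and 48 h after exposure to compound or vehicle. Percentage growth was calculated from OD.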

SR = assay: Growth inhibition of human SR cells after 48 hrs by sulforhodamine B assay; summary of the method: as §1
K562 = assay: Growth inhibition of human K562 cells after 48 hrs by sulforhodamine B assay; settings: K562, 48 h; summary of the method: as §1
[4] = Growth inhibition of human HCC2998 cells after 48 hrs by sulforhodamine B assay; settings: HCC 2998, 48 h; summary of the method: as §1
[5] = Growth inhibition of human HCT116 cells after 48 hrs by sulforhodamine B assay; settings: HCT-116, 48 h; summary of the method: as §1
NCI-H23 = assay: Growth inhibition of human NCI-H23 cells after 48 hrs by sulforhodamine B assay; settings: NCI-H23, 48 h; summary of the method: as §1
[6] = Growth inhibition of human SF268 cells after 48 hrs by sulforhodamine B assay; settings: SF-268, 48 h; summary of the method: as §1
SK-MEL-2 = assay: Growth inhibition of human SK-MEL-2 cells after 48 hrs by sulforhodamine B assay; settings: SK-MEL-2, 48 h; summary of the method: as §1
[7] = Growth inhibition of human HCT15 cells after 48 hrs by sulforhodamine B assay; settings: HCT-15, 48 h; summary of the method: as §1
SK-MEL-5 = assay: Growth inhibition of human SK-MEL-5 cells after 48 hrs by sulforhodamine B assay; settings: SK-MEL-5, 48 h; summary of the method: as §1
[8] = Growth inhibition of human SF295 cells after 48 hrs by sulforhodamine B assay; settings: SF-295, 48 h; summary of the method: as §1
[9] = Growth inhibition of human UO31 cells after 48 hrs by sulforhodamine B assay; settings: UO-31, 48 h; summary of the method: as §1
MDA-MB-468 = assay: Growth inhibition of human MDA-MB-468 cells after 48 hrs by sulforhodamine B assay; settings: MDA-MB-468, 48 h; summary of the method: as §1
[10] = Growth inhibition of human SKOV3 cells after 48 hrs by sulforhodamine B assay; settings: SK-OV-3, 48 h; summary of the method: as §1
[11] = Growth inhibition of human HOP62 cells after 48 hrs by sulforhodamine B assay; settings: HOP-62, 48 h; summary of the method: as §1
HT-29 = assay: Growth inhibition of human HT-29 cells after 48 hrs by sulforhodamine B assay; settings: HT-29, 48 h; summary of the method: as §1
[12] = Growth inhibition of human IGROV1 cells after 48 hrs by sulforhodamine B assay; settings: IGROV-1, 48 h; summary of the method: as §1
ACHN = assay: Growth inhibition of human ACHN cells after 48 hrs by sulforhodamine B assay; summary of the method: as §1
U-251 = assay: Growth inhibition of human U251 cells after 48 hrs by sulforhodamine B assay; settings: U-251, 48 h; summary of the method: as §1
[13] = Growth inhibition of human RPMI8226 cells after 48 hrs by sulforhodamine B assay; settings: RPMI-8226, 48 h; summary of the method: as §1
MDA-MB-231 = assay: Growth inhibition of human MDA-MB-231 cells after 48 hrs by sulforhodamine B assay; settings: MDA-MB-231, 48 h; summary of the method: as §1
A549 = assay: Growth inhibition of human A549/ATCC cells after 48 hrs by sulforhodamine B assay; settings: A549, 48 h; summary of the method: as §1
[14] = Growth inhibition of human NCI-ADR-RES cells after 48 hrs by sulforhodamine B assay; summary of the method: as §1
[15] = Growth inhibition of human SNB75 cells after 48 hrs by sulforhodamine B assay; settings: SNB-75, 48 h; summary of the method: as §1
[16] = Growth inhibition of human SW620 cells after 48 hrs by sulforhodamine B assay; settings: SW-620, 48 h; summary of the method: as §1
[17] = Growth inhibition of human DU145 cells after 48 hrs by sulforhodamine B assay; settings: DU-145, 48 h; summary of the method: as §1
CAKI-1 = assay: Growth inhibition of human CAKI-1 cells after 48 hrs by sulforhodamine B assay; settings: CAKI-1, 48 h; summary of the method: as §1
A498 = assay: Growth inhibition of human A498 cells after 48 hrs by sulforhodamine B assay; settings: A498, 48 h; summary of the method: as §2
[18] = Growth inhibition of human LOXIMVI cells after 48 hrs by sulforhodamine B assay; settings: LOX IMVI; summary of the method: as §1
MDA-MB-435 = assay: Growth inhibition of human MDA-MB-435 cells after 48 hrs by sulforhodamine B assay; settings: MDA-MB-435, 48 h; summary of the method: as §2
CCRF-CEM = assay: Growth inhibition of human CCRF-CEM cells after 48 hrs by sulforhodamine B assay; summary of the method: as §1
KM12 = assay: Growth inhibition of human KM12 cells after 48 hrs by sulforhodamine B assay; settings: KM12, 48 h; summary of the method: as §1
[19] = read-out: LD50 (the source's name)

COc1cc(-c2n[nH]nc2-c2ccc3c(c2)OCO3)cc(OC)c1OC
GI50 [1]: 260 nM
CC50 [1, 19]: > 100000 nM
GI50 (MCF7): 80 nM
CC50 (MCF7; [19]): > 100000 nM
GI50 (786-0): 620 nM
LC50 (concentration killing 50% of cells) (786-0; read-out: LD50): > 100000 nM
GI50 [2]: 120 nM
CC50 [2, 19]: > 100000 nM
GI50 (NCI-H460): 340 nM
CC50 (NCI-H460; [19]): > 100000 nM
GI50 [3]: 430 nM
LC50 (concentration giving 50% net cell kill) ([3]; read-out: LD50): > 100000 nM
GI50 (SR): 40 nM
LC50 (concentration giving 50% net cell kill) (SR; read-out: LD50): > 100000 nM
GI50 (K562): 50 nM
CC50 (K562; [19]): > 100000 nM
GI50 [4]: > 100000 nM
CC50 [4, 19]: > 100000 nM
GI50 [5]: 180 nM
CC50 [5, 19]: > 100000 nM
GI50 (NCI-H23): 770 nM
LC50 (concentration giving 50% cell kill) (NCI-H23; read-out: LD50): > 100000 nM
GI50 [6]: > 100000 nM
CC50 [6, 19]: > 100000 nM
GI50 (SK-MEL-2): 20 nM
CC50 (SK-MEL-2; [19]): > 100000 nM
GI50 [7]: 130 nM
CC50 [7, 19]: > 100000 nM
GI50 (SK-MEL-5): > 100000 nM
CC50 (SK-MEL-5; [19]): > 100000 nM
GI50 [8]: 100 nM
CC50 [8, 19]: > 100000 nM
GI50 [9]: 660 nM
LC50 (concentration killing 50% of cells) ([9]; read-out: LD50): > 100000 nM
GI50 (MDA-MB-468): 230 nM
CC50 (MDA-MB-468; [19]): > 100000 nM
GI50 [10]: 490 nM
LC50 (concentration killing 50% of cells) ([10]; read-out: LD50): > 100000 nM
GI50 [11]: 340 nM
LC50 (concentration killing 50% of cells) ([11]; read-out: LD50): > 100000 nM
GI50 (HT-29): 390 nM
LC50 (concentration killing 50% of cells) (HT-29; read-out: LD50): > 100000 nM
GI50 [12]: > 100000 nM
CC50 [12, 19]: > 100000 nM
GI50 (ACHN): 710 nM
CC50 (ACHN; [19]): > 100000 nM
GI50 (U-251): 300 nM
CC50 (U-251; [19]): > 100000 nM
GI50 [13]: 330 nM
CC50 [13, 19]: > 100000 nM
GI50 (MDA-MB-231): 530 nM
CC50 (MDA-MB-231; [19]): > 100000 nM
GI50 (A549): 290 nM
CC50 (A549; [19]): > 100000 nM
GI50 [14]: 80 nM
CC50 [14, 19]: > 100000 nM
GI50 [15]: 80 nM
CC50 [15, 19]: > 100000 nM
GI50 [16]: 110 nM
LD50 (concentration killing 50% of cells) [16]: > 100 µM
GI50 [17]: 350 nM
CC50 [17, 19]: > 100000 nM
GI50 (CAKI-1): 320 nM
CC50 (CAKI-1; [19]): > 100000 nM
GI50 (A498): 340 nM
LC50 (50% net cell kill) (A498; read-out: LD50): > 100000 nM
GI50 [18]: 550 nM
CC50 [18, 19]: > 100000 nM
GI50 (MDA-MB-435): 90 nM
LC50 (concentration killing 50% of cells) (MDA-MB-435; read-out: LD50): > 100000 nM
GI50 (CCRF-CEM): 280 nM
LC50 (concentration killing 50% of cells) (CCRF-CEM; read-out: LD50): > 100000 nM
GI50 (KM12): 70 nM
LC50 (concentration killing 50% of cells) (KM12; read-out: LD50): > 100000 nM
